According to ChEMBL document CHEMBL3616441, “Discovery of a Selective and CNS Penetrant Negative Allosteric Modulator of Metabotropic Glutamate Receptor Subtype 3 with Antidepressant and Anxiolytic Activity in Rodents” (J Med Chem, 2015):
Calls of active or inactive are those of the source. The rule behind the calls is not given here.

Columns and labels:
[1] = target: Metabotropic glutamate receptor 3 (Rattus norvegicus) (UniProt P31422); test: Negative allosteric modulation of rat mGlu3 receptor assessed as amplitude response at 30 uM relative to glutamate
Sequence of Metabotropic glutamate receptor 3 (Rattus norvegicus) (P31422 23-879 limits assumed): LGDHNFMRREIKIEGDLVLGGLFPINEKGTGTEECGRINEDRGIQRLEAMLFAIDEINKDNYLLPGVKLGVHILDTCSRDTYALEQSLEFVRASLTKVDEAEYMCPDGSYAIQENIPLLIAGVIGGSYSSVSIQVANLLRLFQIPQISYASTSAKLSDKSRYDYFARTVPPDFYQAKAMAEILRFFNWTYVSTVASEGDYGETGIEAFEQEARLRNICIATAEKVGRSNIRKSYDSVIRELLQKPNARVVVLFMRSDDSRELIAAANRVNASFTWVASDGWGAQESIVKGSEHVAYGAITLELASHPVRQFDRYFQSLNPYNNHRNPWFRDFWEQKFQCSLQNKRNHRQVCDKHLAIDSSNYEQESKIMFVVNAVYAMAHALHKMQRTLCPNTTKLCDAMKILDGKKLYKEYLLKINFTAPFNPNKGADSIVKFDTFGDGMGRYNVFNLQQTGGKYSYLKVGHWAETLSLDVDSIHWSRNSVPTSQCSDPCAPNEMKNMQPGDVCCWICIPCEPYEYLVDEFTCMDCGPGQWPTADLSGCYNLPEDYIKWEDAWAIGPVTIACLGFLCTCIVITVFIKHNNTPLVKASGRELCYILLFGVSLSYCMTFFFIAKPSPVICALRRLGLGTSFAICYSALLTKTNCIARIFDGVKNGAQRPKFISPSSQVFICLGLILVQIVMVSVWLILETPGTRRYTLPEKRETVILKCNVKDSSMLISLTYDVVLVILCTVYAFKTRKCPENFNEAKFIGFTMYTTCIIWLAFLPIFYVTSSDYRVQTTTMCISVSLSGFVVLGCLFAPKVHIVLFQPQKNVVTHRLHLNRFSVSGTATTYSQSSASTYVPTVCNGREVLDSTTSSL
How it was run: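 Calcium mobilization in cell line stably expressing rat mGlu3 with promiscuous Gα15; fluorescence read-out; amplitude of glutamate response with 30 μM test compound expressed as percentage of maximal response (100 μM glutamate); average of n = 3.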

[2] = target: Metabotropic glutamate receptor 5 (Rattus norvegicus, UniProt P31424); test: Modulation of rat mGlu5 receptor assessed as calcium mobilization by cell based fluorescence assay; format: functional
Sequence of Metabotropic glutamate receptor 5 (P31424 whole entry): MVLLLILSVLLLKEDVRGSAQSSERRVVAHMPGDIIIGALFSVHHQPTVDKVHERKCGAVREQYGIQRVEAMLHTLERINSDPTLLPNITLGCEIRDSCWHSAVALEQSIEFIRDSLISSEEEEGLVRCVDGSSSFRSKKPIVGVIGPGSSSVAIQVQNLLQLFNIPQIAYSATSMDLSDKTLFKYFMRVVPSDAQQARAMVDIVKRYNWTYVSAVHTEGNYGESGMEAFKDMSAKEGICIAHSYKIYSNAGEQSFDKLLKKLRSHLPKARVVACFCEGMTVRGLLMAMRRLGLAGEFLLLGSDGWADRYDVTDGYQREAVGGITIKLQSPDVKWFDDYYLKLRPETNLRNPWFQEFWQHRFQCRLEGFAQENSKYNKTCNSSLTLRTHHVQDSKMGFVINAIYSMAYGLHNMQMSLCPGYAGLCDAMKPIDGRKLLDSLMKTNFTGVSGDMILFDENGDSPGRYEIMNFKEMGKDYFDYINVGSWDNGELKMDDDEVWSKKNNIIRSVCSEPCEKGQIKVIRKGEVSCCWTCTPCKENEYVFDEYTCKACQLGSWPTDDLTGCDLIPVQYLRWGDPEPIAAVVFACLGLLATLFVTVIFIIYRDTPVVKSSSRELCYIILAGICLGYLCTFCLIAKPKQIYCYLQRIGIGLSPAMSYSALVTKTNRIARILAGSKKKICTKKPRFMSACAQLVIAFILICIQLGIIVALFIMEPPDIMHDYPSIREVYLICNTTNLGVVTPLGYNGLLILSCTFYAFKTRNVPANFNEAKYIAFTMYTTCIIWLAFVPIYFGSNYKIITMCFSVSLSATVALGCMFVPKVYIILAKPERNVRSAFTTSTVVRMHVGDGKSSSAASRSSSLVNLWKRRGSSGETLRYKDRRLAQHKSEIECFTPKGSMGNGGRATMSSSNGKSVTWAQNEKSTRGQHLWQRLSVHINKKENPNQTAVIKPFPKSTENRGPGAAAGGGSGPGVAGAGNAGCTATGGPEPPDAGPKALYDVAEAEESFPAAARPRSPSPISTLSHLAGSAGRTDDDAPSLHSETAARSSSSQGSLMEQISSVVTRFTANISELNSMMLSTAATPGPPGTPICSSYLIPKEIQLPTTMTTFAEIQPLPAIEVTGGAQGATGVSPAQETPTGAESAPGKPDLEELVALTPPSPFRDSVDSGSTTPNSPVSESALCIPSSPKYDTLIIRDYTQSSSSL
How it was run: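 Calcium mobilization assay with fluorescence read-out in cells expressing mGlu5; full concentration-response curves; % Glu Max is the amplitude of response with 30 μM test compound as a percentage of the maximal response to 100 μM glutamate; values averaged over n-3.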

[3] = Plasma clearance in rat at 0.2 mg/kg, iv administered as cassette dose; format: ADME, organism-based
[4] = Half life in rat at 0.2 mg/kg, iv administered as cassette dose; format: ADME, organism-based; conditions: in vivo
[5] = Volume of distribution at steady state in rat at 0.2 mg/kg, iv administered as cassette dose; format: ADME, organism-based; conditions: in vivo, read-out: Vdss
Plasma [6] = test: Fraction unbound in rat plasma; format: ADME, cell-free
[7] = target: Metabotropic glutamate receptor 3 (Rattus norvegicus, UniProt P31422); test: Negative allosteric modulation of rat mGlu3 receptor assessed as calcium mobilization by cell based fluorescence assay; format: functional
Sequence of Metabotropic glutamate receptor 3 (P31422 whole entry): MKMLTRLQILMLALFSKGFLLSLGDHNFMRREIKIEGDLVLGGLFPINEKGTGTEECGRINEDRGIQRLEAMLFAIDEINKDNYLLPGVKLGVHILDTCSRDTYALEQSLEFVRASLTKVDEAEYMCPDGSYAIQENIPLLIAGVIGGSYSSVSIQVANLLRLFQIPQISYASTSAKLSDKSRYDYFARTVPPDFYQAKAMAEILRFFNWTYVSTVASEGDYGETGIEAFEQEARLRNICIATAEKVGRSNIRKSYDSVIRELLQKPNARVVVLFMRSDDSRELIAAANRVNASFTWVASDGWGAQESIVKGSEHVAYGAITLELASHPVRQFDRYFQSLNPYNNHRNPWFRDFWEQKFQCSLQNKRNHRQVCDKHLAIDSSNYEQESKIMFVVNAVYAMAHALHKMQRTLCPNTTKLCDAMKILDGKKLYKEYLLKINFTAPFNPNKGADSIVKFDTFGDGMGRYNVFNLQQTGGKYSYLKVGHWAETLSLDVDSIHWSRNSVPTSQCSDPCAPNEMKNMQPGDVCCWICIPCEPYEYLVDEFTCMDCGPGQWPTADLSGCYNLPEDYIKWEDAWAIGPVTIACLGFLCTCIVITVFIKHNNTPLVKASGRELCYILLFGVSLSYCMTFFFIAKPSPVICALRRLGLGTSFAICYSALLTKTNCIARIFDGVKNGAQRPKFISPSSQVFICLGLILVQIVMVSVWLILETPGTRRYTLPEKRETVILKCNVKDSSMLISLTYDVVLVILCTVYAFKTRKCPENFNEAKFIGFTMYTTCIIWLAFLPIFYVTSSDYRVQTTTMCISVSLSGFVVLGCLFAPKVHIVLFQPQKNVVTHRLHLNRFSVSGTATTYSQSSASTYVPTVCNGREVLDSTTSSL
How it was run: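 Cell line stably expressing rat mGlu3 with the promiscuous G-protein Gα15. Calcium mobilization with fluorescence read-out, inhibition of the glutamate response. Full concentration-response curves, top concentration 30 μM. % Glu Max is the response with 30 μM test compound as a percentage of the maximal response to 100 μM glutamate. Values averaged over n-3.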

in vivo [8] = conditions: mouse, ip, 10 mg/kg
[9] = target: Metabotropic glutamate receptor 2 (Rattus norvegicus) (UniProt P31421); test: Negative allosteric modulation of rat mGlu2 receptor assessed as calcium mobilization at 30 uM by cell based fluorescence assay; format: functional
How it was run: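 Rat mGlu2 calcium mobilization assay with fluorescence read-out; full concentration-response curve analysis up to 30 μM top concentration.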

Cytochrome P450 2C9 = Cytochrome P450 2C9 (Homo sapiens, UniProt P11712); test: Inhibition of CYP2C9 in human liver microsomes by cocktail assay; format: ADME
Sequence of Cytochrome P450 2C9 (P11712 whole entry, canonical isoform): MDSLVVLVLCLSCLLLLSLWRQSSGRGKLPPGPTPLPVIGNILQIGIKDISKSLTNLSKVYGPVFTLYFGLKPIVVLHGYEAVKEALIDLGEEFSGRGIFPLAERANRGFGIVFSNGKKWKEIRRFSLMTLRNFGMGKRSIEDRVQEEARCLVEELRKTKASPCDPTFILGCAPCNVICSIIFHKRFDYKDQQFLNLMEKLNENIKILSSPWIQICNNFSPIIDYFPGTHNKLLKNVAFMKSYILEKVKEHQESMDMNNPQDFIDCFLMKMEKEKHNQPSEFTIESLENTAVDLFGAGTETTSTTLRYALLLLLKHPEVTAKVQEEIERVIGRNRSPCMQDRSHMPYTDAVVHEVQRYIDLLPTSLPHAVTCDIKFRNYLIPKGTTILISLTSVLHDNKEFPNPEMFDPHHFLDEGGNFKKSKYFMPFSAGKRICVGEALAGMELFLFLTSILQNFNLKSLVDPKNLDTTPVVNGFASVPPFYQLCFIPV
How it was run: (§1)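 Human liver microsome cocktail incubation with probe substrates for four P450s; inhibition of each isoform measured.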

[10] = Oral bioavailability in rat at 3 mg/kg; format: ADME, organism-based; conditions: in vivo
[11] = target: 5-hydroxytryptamine receptor 2B (Homo sapiens) (UniProt P41595); test: Binding affinity to 5HT2B receptor (unknown origin) at 10 uM by radioligand binding assay
Sequence of 5-hydroxytryptamine receptor 2B (Homo sapiens) (P41595 whole entry): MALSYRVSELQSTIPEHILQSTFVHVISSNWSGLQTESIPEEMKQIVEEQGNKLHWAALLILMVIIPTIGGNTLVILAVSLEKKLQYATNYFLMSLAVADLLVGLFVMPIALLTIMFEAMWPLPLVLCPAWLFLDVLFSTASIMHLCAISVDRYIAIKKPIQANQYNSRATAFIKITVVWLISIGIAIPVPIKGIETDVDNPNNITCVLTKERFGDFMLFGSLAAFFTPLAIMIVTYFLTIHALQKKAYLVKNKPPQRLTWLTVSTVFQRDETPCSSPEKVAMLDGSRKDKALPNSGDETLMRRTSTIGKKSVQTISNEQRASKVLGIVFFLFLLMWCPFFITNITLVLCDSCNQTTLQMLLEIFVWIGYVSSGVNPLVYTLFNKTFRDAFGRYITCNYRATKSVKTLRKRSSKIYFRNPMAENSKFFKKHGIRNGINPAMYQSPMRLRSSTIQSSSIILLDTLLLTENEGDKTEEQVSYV

Brain [12] = test: Fraction unbound in mouse brain; format: ADME, tissue-based
MDCK [13] = test: Apparent permeability from basolateral to apical side in MDCK cells expressing human MDR1 gene; format: ADME, cell-based, Canis lupus familiaris; conditions: dog
How it was run: (§2)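 Permeability and P-gp efflux measured in MDCK cells transfected with human MDR1 gene.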

[14] = Plasma clearance in rat at 1 mg/kg, iv and 3 mg/kg, po; format: ADME, organism-based
How it was run: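 Rat PK, n = 2 each route. IV: 1.0 mg/kg as solution in 10% EtOH, 50% PEG 400, 40% saline (1 mg/mL). Oral: 3.0 mg/kg as fine microsuspension in 0.1% Tween 80 and 0.5% methyl cellulose in H2O (0.3 mg/mL). Plasma clearance and bioavailability derived from plasma levels.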

Mus musculus [15] = test: Anxiolytic activity in CD1 mouse assessed as inhibition of marble burying behavior at 56.6 mg/kg, ip after 30 mins; format: functional, organism-based
in vivo [16] = conditions: rat, ip, 10 mg/kg
Rattus norvegicus [17] = test: Antidepressant activity in Sprague-Dawley rat assessed as reduction of immobility time at 56.6 mg/kg, ip measured up to 6 mins by forced swim test; format: functional, organism-based
[18] = Plasma concentration in mouse at 10 mg/kg, ip after 30 mins; format: ADME, organism-based
How it was run: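 Single time-point tissue distribution in mice. Dosed IP as a fine microsuspension in 0.1% Tween 80 and 0.5% methyl cellulose in H2O (1 mg/mL). Plasma and brain were sampled 30 min post dose, n = 3.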

[19] = Volume of distribution at steady state in rat at 1 mg/kg, iv and 3 mg/kg, po; format: ADME, organism-based; conditions: in vivo, read-out: Vdss
How it was run: (§3)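 Rat IV PK, n = 2, 1.0 mg/kg as solution in 10% EtOH, 50% PEG 400, 40% saline (1 mg/mL); oral arm 3.0 mg/kg as fine microsuspension in 0.1% Tween 80 and 0.5% methyl cellulose in H2O (0.3 mg/mL).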

MDCK [20] = test: Apparent permeability from apical to basolateral side in MDCK cells expressing human MDR1 gene; format: ADME, cell-based, Canis lupus familiaris; conditions: dog; how it was run: as §2
[21] = Cmax in mouse at 10 mg/kg, ip; format: ADME, organism-based; set-up: dose 10 mg/kg, route intraperitoneal; conditions: in vivo
Cytochrome P450 1A2 = target: T1, Cytochrome P450 1A2 (Homo sapiens, UniProt P05177); test: Inhibition of CYP1A2 in human liver microsomes by cocktail assay; format: ADME
T1 sequence (P05177 whole entry): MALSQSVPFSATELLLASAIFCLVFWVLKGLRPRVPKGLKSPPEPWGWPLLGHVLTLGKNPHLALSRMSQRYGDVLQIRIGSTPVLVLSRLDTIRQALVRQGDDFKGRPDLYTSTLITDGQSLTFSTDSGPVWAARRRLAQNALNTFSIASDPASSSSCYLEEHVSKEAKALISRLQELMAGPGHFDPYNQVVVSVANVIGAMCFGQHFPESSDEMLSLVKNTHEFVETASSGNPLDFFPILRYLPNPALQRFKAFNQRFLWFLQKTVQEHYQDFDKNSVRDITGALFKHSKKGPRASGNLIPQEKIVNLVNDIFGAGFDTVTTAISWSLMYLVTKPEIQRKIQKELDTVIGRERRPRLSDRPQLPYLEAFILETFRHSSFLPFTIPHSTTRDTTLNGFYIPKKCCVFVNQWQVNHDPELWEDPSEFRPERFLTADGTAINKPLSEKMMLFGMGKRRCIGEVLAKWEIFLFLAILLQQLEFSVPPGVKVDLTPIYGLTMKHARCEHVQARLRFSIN

Cytochrome P450 2D6 = Cytochrome P450 2D6 (Homo sapiens, UniProt P10635); test: Inhibition of CYP2D6 in human liver microsomes by cocktail assay; format: ADME; how it was run: as §1
Rattus norvegicus [22] = test: Half life in rat at 1 mg/kg, iv and 3 mg/kg, po; format: ADME, organism-based; conditions: in vivo; how it was run: as §3
[23] = AUC (0 to infinity) in mouse at 10 mg/kg, ip; format: ADME, organism-based; set-up: dose 10 mg/kg, time infinity, route intraperitoneal; conditions: in vivo
Mus musculus [24] = test: Anxiolytic activity in ip dosed CD1 mouse assessed as inhibition of marble burying behavior after 30 mins; format: functional, organism-based
[25] = AUC (0 to infinity) in rat at 10 mg/kg, ip; format: ADME, organism-based; set-up: dose 10 mg/kg, time infinity, route intraperitoneal; conditions: in vivo
Plasma [26] = test: Fraction unbound in mouse plasma; format: ADME, cell-free
[27] = Cmax in rat at 10 mg/kg, ip; format: ADME, organism-based; set-up: dose 10 mg/kg, route intraperitoneal; conditions: in vivo
Brain [28] = test: Fraction unbound in rat brain; format: ADME, tissue-based
[29] = target: 5-hydroxytryptamine receptor 2B (Homo sapiens) (UniProt P41595); test: Agonist activity at 5HT2B receptor (unknown origin) up to 10 uM
[30] = target: 5-hydroxytryptamine receptor 2B (Homo sapiens) (UniProt P41595); test: Antagonist activity at 5HT2B receptor (unknown origin) up to 10 uM
Cytochrome P450 3A4 = Cytochrome P450 3A4 (Homo sapiens, UniProt P08684); test: Inhibition of CYP3A4 in human liver microsomes by cocktail assay; format: ADME; how it was run: as §1
[31] = target: Metabotropic glutamate receptor 5 (Rattus norvegicus) (UniProt P31424); test: Modulation of rat mGlu5 receptor assessed as assessed as calcium mobilization at 30 uM by cell based fluorescence assay; format: functional
Sequence of Metabotropic glutamate receptor 5 (Rattus norvegicus) (P31424 21-1203 limits assumed): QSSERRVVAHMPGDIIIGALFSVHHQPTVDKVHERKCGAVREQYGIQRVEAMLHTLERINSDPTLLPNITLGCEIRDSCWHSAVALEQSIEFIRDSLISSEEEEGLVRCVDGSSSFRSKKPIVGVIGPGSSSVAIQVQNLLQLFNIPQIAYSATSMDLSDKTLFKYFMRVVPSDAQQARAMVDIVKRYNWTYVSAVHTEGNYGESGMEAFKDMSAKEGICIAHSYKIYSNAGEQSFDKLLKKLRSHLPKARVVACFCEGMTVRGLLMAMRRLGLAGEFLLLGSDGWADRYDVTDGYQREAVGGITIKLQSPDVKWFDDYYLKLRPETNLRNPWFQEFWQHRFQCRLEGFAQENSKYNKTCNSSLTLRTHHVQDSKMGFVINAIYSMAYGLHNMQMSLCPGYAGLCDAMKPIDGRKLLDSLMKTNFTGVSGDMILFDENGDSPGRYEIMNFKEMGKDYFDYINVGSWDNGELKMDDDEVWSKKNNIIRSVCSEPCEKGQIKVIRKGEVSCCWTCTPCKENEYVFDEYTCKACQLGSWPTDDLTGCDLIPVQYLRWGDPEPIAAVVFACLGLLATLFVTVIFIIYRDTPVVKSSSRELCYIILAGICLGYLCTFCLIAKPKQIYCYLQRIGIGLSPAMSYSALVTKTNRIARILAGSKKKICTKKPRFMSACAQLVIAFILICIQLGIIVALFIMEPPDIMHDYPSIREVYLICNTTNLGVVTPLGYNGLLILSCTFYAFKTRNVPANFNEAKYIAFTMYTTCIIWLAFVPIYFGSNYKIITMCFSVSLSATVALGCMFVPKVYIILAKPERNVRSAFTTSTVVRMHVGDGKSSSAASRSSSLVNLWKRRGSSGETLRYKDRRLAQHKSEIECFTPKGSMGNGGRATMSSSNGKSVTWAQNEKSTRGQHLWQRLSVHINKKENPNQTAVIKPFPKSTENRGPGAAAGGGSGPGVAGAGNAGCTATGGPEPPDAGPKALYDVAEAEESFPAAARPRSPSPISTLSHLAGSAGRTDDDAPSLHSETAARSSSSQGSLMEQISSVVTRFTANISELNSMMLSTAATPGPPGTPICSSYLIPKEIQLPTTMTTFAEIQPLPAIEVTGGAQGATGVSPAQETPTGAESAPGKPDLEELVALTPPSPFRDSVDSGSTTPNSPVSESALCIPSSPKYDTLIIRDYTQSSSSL

[32] = target: Metabotropic glutamate receptor 5 (Rattus norvegicus) (UniProt P31424); test: Positive allosteric modulation of rat mGlu5 receptor assessed as calcium mobilization by cell based fluorescence assay; format: functional

C[C@@H]1CN(c2cccnc2)C(=O)c2cc(COc3ccc(Cl)cn3)nn21
Activity [1]: 1.73%
EC50 [2]: > 30000 nM
clearance [3]: 50 mL/min/kg
half-life [4]: 21 min
Vd [5]: 1.2 L/kg
Fu (Plasma [6]): 0.118
IC50 [7]: 608 nM

C[C@@H]1CN(c2cccnc2F)C(=O)c2cc(COc3ccc(Cl)cn3)nn21
Tmax (in vivo [8]): 30 min
Activity [9]: inactive
IC50 (Cytochrome P450 2C9): 25.6 µM
Activity [1]: 1.71%
bioavailability [10]: 60%
inhibition [11]: 65%
Fu (Brain [12]): 0.035
Papp (MDCK [13]): 49.9 ×10⁻⁶ cm/s
clearance [14]: 30 mL/min/kg
EC50 [2]: > 30000 nM
clearance [3]: 37 mL/min/kg
inhibition (Mus musculus [15]): Active
Tmax (in vivo [16]): 12.3 min
Activity (Rattus norvegicus [17]): Active
concentration at 0.5 h [18]: 2290 nM
half-life [4]: 42 min
Vd [19]: 1.4 L/kg
Papp (MDCK [20]): 45 ×10⁻⁶ cm/s
Cmax [21]: 4.48 µM
IC50 (Cytochrome P450 1A2): > 30 µM
Vd [5]: 1.6 L/kg
IC50 (Cytochrome P450 2D6): > 30 µM
t1/2 (Rattus norvegicus [22]): 49 min
AUC(0-inf) [23]: 7.26 µM·h
inhibition (Mus musculus [24]): Dose-dependent effect
AUC(0-inf) [25]: 11.5 µM·h
Fu (Plasma [6]): 0.083
Fu (Plasma [26]): 0.163
Cmax [27]: 4.57 µM
IC50 [7]: 392 nM
Fu (Brain [28]): 0.052
Activity [29]: inactive
Activity [30]: Active
IC50 (Cytochrome P450 3A4): > 30 µM

C[C@@H]1CN(c2ccc(F)cc2)C(=O)c2cc(COc3ccc(F)cc3)nn21
Activity [1]: 2.09%
EC50 [2]: 92 nM
clearance [3]: 40 mL/min/kg
Activity [31]: 87%
half-life [4]: 95 min
Vd [5]: 3.5 L/kg
Fu (Plasma [6]): 0.06
Activity [32]: Active
IC50 [7]: 462 nM

C[C@@H]1CN(c2cc(F)cc(C#N)c2)C(=O)c2cc(COc3ccc(Cl)cn3)nn21
Activity [1]: 1.92%
EC50 [2]: 1040 nM
clearance [3]: 13 mL/min/kg
Activity [31]: 28%
half-life [4]: 194 min
Vd [5]: 2.2 L/kg
Fu (Plasma [6]): 0.045
Activity [32]: Active
IC50 [7]: 315 nM
Fu (Brain [28]): 0.032

C[C@@H]1CN(c2ccc(F)cc2)C(=O)c2cc(COc3ccc(Cl)cn3)nn21
Activity [1]: 1.84%
EC50 [2]: 2920 nM
clearance [3]: 29 mL/min/kg
Activity [31]: 81.4%
half-life [4]: 141 min
Vd [5]: 5.2 L/kg
Fu (Plasma [6]): 0.034
Activity [32]: Active
IC50 [7]: 605 nM

C[C@@H]1CN(c2ccc(F)cc2)C(=O)c2cc(COc3ccccn3)nn21
Activity [9]: inactive
